Our source for the IC50 values is ChEMBL document CHEMBL4715770, “Inhibition of Low Molecular Weight Protein Tyrosine Phosphatase by an Induced-Fit Mechanism” (J Med Chem, 2016).

Test [1] has as its target T1, Serine/threonine-protein phosphatase 5 (Homo sapiens, UniProt P53041).
T1 sequence (P53041 whole entry): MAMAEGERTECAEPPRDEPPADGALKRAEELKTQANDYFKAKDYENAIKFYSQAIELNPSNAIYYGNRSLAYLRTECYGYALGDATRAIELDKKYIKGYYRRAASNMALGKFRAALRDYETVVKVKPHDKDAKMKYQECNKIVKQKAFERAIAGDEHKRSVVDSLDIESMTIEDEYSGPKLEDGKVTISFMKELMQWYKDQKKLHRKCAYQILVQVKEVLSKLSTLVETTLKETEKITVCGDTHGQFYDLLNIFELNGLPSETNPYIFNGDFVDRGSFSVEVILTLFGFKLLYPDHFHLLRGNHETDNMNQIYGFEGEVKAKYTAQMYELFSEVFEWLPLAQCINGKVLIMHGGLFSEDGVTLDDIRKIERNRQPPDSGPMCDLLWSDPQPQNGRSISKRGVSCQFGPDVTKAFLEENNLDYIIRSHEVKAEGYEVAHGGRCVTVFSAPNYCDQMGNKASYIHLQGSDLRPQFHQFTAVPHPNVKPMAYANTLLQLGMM
Nature of the test: Inhibition of His-tagged PP5 (unknown origin) expressed in Escherichia coli BL21 cells using para-nitrophenyl phosphate as substrate incubated for 5 to 10 mins by microplate reader based spectrophotometric analysis.

The target in test [2] is Receptor-type tyrosine-protein phosphatase beta (Homo sapiens, UniProt P23467). Description: Inhibition of His-tagged PTPbeta (unknown origin) expressed in Escherichia coli BL21 cells using para-nitrophenyl phosphate as substrate incubated for 5 to 10 mins by microplate reader based spectrophotometric analysis.
Sequence of Receptor-type tyrosine-protein phosphatase beta (P23467 whole entry): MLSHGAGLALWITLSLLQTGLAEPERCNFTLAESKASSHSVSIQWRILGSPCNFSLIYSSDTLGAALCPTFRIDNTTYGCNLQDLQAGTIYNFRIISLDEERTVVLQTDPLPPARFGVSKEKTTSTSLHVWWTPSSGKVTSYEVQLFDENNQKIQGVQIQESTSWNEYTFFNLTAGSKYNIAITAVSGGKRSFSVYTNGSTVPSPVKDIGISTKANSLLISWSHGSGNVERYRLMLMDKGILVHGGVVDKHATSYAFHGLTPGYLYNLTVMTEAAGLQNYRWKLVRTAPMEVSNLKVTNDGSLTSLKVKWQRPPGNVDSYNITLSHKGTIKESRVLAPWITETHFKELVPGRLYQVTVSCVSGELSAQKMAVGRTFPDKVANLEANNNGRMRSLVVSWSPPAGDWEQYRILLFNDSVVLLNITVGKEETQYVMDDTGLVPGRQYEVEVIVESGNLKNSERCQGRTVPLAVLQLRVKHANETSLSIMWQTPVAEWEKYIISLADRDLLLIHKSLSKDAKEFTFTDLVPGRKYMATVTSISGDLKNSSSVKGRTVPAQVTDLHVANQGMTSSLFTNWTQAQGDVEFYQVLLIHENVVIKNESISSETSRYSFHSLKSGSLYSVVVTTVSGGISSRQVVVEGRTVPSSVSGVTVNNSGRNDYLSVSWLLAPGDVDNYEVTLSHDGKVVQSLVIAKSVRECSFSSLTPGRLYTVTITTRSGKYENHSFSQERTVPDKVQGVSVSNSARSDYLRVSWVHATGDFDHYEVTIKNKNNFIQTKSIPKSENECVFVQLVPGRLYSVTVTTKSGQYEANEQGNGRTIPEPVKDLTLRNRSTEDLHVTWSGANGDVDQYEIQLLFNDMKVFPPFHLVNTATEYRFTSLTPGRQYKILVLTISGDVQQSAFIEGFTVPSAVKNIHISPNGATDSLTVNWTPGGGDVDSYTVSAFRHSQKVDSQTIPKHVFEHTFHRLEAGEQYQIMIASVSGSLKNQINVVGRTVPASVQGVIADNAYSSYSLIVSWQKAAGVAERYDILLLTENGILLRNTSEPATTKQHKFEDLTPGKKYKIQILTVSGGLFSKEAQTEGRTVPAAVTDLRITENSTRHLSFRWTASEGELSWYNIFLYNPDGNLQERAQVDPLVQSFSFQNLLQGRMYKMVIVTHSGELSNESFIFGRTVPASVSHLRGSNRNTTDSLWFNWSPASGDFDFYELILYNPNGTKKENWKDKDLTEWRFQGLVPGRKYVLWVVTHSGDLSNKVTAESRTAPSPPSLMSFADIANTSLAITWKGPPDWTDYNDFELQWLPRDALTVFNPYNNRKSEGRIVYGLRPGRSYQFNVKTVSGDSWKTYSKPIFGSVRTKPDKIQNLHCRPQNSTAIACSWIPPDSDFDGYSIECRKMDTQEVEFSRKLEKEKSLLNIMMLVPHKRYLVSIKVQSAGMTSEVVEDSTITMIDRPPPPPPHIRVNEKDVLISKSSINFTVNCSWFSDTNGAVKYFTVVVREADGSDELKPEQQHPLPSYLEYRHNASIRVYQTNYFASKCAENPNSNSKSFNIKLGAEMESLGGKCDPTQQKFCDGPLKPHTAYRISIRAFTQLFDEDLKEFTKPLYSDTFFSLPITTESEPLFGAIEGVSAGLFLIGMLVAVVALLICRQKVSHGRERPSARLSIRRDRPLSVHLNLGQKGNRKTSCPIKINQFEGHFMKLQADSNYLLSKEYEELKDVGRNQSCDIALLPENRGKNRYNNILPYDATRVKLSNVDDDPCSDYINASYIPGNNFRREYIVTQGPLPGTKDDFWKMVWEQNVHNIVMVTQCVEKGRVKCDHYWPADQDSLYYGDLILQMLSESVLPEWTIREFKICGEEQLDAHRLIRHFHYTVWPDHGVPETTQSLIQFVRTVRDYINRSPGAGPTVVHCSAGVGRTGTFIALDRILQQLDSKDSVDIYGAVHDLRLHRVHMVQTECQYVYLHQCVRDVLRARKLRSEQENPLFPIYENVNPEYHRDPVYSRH
Test [3] concerns the target T2, Tyrosine-protein phosphatase non-receptor type 2 (Homo sapiens, UniProt P17706).
T2 sequence (P17706 whole entry): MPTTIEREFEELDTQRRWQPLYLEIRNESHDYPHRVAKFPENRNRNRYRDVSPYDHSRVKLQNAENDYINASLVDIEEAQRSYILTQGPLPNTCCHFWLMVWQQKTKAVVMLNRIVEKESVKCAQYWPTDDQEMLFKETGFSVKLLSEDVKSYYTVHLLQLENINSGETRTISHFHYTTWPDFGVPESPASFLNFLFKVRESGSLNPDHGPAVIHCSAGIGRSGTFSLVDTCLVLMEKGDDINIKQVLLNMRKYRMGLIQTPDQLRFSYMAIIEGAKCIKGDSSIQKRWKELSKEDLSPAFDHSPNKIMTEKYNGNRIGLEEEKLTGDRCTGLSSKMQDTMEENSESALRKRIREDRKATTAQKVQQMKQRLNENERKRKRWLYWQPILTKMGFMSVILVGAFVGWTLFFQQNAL
Description: Inhibition of His-tagged TC-PTP (unknown origin) expressed in Escherichia coli BL21 cells using para-nitrophenyl phosphate as substrate incubated for 5 to 10 mins by microplate reader based spectrophotometric analysis.

Test [4] addresses Receptor-type tyrosine-protein phosphatase S (Homo sapiens, UniProt Q13332). Nature of the test: Inhibition of His-tagged PTPsigma (unknown origin) expressed in Escherichia coli BL21 cells using para-nitrophenyl phosphate as substrate incubated for 5 to 10 mins by microplate reader based spectrophotometric analysis.
Test [5] addresses Tyrosine-protein phosphatase non-receptor type 6 (Homo sapiens, UniProt P29350). Nature of the test: Inhibition of His-tagged SHP1 (unknown origin) expressed in Escherichia coli BL21 cells using para-nitrophenyl phosphate as substrate incubated for 5 to 10 mins by microplate reader based spectrophotometric analysis.
Test [6] deals with Receptor-type tyrosine-protein phosphatase mu (Homo sapiens, UniProt P28827). Nature of the test: Inhibition of His-tagged PTPmu (unknown origin) expressed in Escherichia coli BL21 cells using para-nitrophenyl phosphate as substrate incubated for 5 to 10 mins by microplate reader based spectrophotometric analysis.
Test [7] addresses Receptor-type tyrosine-protein phosphatase epsilon (Homo sapiens, UniProt P23469). Description: Inhibition of His-tagged PTPepsilon (unknown origin) expressed in Escherichia coli BL21 cells using para-nitrophenyl phosphate as substrate incubated for 5 to 10 mins by microplate reader based spectrophotometric analysis.
The target of test [8] is Receptor-type tyrosine-protein phosphatase gamma (Homo sapiens, UniProt P23470). Nature of the test: Inhibition of His-tagged PTPgamma (unknown origin) expressed in Escherichia coli BL21 cells using para-nitrophenyl phosphate as substrate incubated for 5 to 10 mins by microplate reader based spectrophotometric analysis.
The target in test [9] is Receptor-type tyrosine-protein phosphatase F (Homo sapiens, UniProt P10586). Description: Inhibition of His-tagged LAR (unknown origin) expressed in Escherichia coli BL21 cells using para-nitrophenyl phosphate as substrate incubated for 5 to 10 mins by microplate reader based spectrophotometric analysis.
Test [10] is described as follows: Inhibition of His-tagged PTP-H1 (unknown origin) expressed in Escherichia coli BL21 cells using para-nitrophenyl phosphate as substrate incubated for 5 to 10 mins by microplate reader based spectrophotometric analysis. Also noted: species or system Homo sapiens. The gist of the method: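 Enzyme at 5-20 nM was added to substrate plus a range of inhibitor concentrations and run 5-10 min at room temperature. Quenched with 5N NaOH and p-nitrophenol read at 405 nm (ε 18,000 M-1cm-1), with a no-enzyme background correction. IC50 from curve fitting.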

In test [11] the target is T3, Dual specificity protein phosphatase 23 (Homo sapiens, UniProt Q9BVJ7).
T3 sequence (Q9BVJ7 whole entry): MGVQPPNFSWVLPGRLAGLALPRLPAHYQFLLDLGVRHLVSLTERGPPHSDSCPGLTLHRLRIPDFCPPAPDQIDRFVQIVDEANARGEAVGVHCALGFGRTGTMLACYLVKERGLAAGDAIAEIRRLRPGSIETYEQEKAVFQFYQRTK
Nature of the test: Inhibition of His-tagged VHZ (unknown origin) expressed in Escherichia coli BL21 cells using para-nitrophenyl phosphate as substrate incubated for 5 to 10 mins by microplate reader based spectrophotometric analysis.

In test [12] the target is Tyrosine-protein phosphatase non-receptor type 13 (Homo sapiens, UniProt Q12923). Nature of the test: Inhibition of His-tagged FAP1 (unknown origin) expressed in Escherichia coli BL21 cells using para-nitrophenyl phosphate as substrate incubated for 5 to 10 mins by microplate reader based spectrophotometric analysis.
The target of test [13] is T4, Tyrosine-protein phosphatase non-receptor type 1 (Homo sapiens, UniProt P18031).
T4 sequence (P18031 whole entry): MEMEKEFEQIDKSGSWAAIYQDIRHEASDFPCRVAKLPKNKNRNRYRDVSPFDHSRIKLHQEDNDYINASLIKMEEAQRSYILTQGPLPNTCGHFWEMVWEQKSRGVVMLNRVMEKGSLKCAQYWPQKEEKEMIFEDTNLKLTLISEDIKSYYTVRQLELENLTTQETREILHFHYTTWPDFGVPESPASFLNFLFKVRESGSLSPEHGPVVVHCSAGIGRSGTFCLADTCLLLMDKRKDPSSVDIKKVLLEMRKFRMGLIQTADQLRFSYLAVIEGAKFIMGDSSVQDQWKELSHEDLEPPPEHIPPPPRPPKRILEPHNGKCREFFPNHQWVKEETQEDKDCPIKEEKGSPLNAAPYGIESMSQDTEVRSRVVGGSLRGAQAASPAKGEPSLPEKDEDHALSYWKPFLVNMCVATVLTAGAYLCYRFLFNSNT
Description: Inhibition of His-tagged PTP1B (unknown origin) expressed in Escherichia coli BL21 cells using para-nitrophenyl phosphate as substrate incubated for 5 to 10 mins by microplate reader based spectrophotometric analysis.

Each structure is given as a SMILES string.

Sequence of Tyrosine-protein phosphatase non-receptor type 6 (P29350 whole entry): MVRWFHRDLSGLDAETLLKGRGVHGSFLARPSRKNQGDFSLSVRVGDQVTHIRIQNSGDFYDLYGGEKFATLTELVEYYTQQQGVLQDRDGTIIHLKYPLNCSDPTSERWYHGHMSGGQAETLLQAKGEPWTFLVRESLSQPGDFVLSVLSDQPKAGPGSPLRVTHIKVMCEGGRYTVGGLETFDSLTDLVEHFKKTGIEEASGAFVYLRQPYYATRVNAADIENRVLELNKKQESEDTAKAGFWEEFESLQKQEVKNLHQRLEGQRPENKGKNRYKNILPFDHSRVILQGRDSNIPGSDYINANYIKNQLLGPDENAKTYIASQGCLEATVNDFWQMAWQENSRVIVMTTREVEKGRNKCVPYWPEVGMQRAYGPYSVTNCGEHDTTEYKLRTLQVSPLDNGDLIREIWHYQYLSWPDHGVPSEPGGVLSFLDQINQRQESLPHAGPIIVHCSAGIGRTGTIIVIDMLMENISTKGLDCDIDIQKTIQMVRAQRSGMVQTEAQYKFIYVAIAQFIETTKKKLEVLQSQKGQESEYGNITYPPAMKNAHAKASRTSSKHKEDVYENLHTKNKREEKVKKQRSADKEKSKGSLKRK
Sequence of Receptor-type tyrosine-protein phosphatase S (Q13332 whole entry): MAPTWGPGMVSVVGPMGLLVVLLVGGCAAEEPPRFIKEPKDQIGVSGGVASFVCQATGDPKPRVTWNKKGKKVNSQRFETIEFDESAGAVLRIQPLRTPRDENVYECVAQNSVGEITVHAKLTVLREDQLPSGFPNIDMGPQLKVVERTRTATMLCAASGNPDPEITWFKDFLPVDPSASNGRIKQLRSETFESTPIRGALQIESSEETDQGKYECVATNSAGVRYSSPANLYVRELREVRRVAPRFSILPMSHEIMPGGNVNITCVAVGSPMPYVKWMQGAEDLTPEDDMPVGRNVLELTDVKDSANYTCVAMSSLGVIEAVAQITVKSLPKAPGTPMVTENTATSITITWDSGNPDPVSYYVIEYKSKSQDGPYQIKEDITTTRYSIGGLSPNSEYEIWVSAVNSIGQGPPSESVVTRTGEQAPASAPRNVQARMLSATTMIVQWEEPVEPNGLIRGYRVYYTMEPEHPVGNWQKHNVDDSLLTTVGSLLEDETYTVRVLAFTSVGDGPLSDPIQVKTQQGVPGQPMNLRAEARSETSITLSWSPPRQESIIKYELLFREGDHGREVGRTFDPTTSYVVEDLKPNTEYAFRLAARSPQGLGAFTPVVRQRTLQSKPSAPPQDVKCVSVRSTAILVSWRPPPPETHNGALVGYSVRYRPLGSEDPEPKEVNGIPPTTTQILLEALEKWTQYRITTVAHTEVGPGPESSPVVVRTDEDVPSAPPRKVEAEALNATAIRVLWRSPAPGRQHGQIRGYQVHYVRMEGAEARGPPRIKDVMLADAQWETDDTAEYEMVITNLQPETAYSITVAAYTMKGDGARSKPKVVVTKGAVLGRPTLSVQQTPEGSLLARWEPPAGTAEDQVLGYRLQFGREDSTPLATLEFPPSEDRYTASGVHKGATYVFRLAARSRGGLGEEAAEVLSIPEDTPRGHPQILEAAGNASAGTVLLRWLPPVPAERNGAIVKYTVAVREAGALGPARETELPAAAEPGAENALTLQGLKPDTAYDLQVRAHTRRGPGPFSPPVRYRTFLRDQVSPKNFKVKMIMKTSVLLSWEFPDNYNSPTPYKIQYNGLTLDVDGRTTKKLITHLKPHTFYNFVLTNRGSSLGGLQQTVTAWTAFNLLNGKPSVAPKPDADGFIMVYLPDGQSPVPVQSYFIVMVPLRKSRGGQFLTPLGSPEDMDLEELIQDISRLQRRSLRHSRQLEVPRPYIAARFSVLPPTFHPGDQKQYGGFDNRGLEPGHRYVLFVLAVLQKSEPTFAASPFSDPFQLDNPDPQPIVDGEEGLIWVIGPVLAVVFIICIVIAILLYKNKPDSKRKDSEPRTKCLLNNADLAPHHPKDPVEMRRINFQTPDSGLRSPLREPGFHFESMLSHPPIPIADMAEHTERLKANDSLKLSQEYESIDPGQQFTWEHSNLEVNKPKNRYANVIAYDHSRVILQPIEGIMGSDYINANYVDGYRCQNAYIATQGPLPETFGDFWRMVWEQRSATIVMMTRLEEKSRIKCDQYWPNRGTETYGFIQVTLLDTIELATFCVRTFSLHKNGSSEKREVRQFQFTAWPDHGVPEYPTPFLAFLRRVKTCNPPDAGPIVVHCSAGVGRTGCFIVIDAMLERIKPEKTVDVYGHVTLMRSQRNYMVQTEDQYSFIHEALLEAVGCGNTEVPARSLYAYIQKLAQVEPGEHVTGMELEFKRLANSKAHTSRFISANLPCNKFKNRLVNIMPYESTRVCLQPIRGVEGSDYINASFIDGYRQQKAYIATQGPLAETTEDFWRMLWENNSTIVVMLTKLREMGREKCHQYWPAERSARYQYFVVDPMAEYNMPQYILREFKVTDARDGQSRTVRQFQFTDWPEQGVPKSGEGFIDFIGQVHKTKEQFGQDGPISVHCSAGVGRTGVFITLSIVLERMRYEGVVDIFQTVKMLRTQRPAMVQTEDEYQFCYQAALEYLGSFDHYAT

The IC50 is the midpoint of a concentration-inhibition curve. The low end stands for greater potency, the high end for weaker potency. For the molecule `O=C(Nc1ccc(OCc2ccccc2)c(Cl)c1)C(c1ccccc1)S(=O)(=O)O` (stereo not drawn), the IC50 in test [1], in test [2], in test [3], in test [4], in test [5] and in test [6] was greater than 200 µM in each case. In addition, the IC50 in test [7], in test [8], in test [9], in test [10] and in test [11] was greater than 200 µM throughout.

As for `O=C(Nc1cc(C(F)(F)F)cc(C(F)(F)F)c1)C(c1ccccc1)S(=O)(=O)O` (stereo not drawn), the IC50 was greater than 200 µM in test [1]; 76 µM in test [12]; greater than 200 µM in test [2]; greater than 200 µM in test [3]; greater than 200 µM in test [4]; greater than 200 µM in [5]. In addition, the IC50 in test [13], in test [6], in [7], in test [8], in test [9] and in test [10] was greater than 200 µM throughout. Besides, in test [11], the IC50 was greater than 200 µM.

On to `O=C(Nc1ccc(-n2ccnc2)cc1)C(c1ccccc1)S(=O)(=O)O` (stereo not drawn), for which the IC50 in [1], in test [12], in [2], in test [3], in test [4] and in test [5] was greater than 100 µM each time. Further, the IC50 in test [13], in [6], in [7], in test [8], in test [9] and in [10] was greater than 100 µM in each case. The molecule further displayed an IC50 in test [11] greater than 100 µM.

`Cc1c(Br)cc(NC(=O)C(c2ccccc2)S(=O)(=O)O)cc1Br` (stereo not drawn): the IC50 in test [1], in test [12], in [2], in [3], in test [4] and in test [5] was greater than 200 µM throughout. Besides, the concentration for half-maximal inhibition (IC50) in test [13], in test [6], in test [7], in test [8], in test [9] and in test [10] was greater than 200 µM in each case. In [11], this molecule registered an IC50 greater than 200 µM.

Turning to `O=C(Nc1nc2ccc([N+](=O)[O-])cc2s1)C(c1ccccc1)S(=O)(=O)O` (stereo not drawn), the half-maximal inhibitory concentration (IC50) in [1], in test [12], in test [2], in test [3], in test [4] and in test [5] was greater than 100 µM in each case. Also, the IC50 in test [13], in test [6], in test [7], in test [8], in test [9] and in test [10] was greater than 100 µM throughout. Also, the IC50 in [11] was greater than 100 µM.
